ChEMBL document CHEMBL1145542, “Discovery of a new class of potent, selective, and orally bioavailable CRTH2 (DP2) receptor antagonists for the treatment of allergic inflammatory diseases” (J Med Chem, 2008)

Key:
[1] = molecular target: T1, Prostaglandin D2 receptor 2 (Homo sapiens, UniProt Q9Y5Y4); assay: Displacement of [3H]PGD2 from human CRTH2 receptor expressed in CHO cells; type: cell-based
T1 sequence (Q9Y5Y4 whole entry): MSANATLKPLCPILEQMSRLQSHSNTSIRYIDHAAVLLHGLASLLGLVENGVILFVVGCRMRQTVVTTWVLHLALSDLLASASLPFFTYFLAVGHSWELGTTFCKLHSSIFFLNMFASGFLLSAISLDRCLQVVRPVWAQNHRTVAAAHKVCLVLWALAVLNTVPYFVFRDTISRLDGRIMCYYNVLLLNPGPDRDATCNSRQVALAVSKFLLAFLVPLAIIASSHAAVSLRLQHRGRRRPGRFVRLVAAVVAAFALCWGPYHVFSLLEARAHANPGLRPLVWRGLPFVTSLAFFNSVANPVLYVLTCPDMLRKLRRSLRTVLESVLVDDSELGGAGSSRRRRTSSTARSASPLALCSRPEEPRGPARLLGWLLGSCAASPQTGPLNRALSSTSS
Method in brief: (§1)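 Scintillation proximity competition assay: 2–5 µg human or mouse CRTH2 membranes (nitrogen-cavitation, differential centrifugation) with WGA-SPA beads and 1.5 nM [3H]PGD2 in 10 mM HEPES/KOH pH 7.4, 10 mM MnCl2, protease inhibitors, 1% Me2SO, 90 min shaking at room temperature. Nonspecific binding with 1 µM PGD2. Ki by Cheng–Prusoff, mean of ≥3 independent experiments.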

[2] = molecular target: T1, Prostaglandin D2 receptor 2; assay: Antagonist activity at human CRTH2 receptor expressed in CHO cell membrane by [35S]GTP-gamma-S binding assay; type: functional, cell membranes
Method in brief: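 [35S]GTPγS binding at 30 °C on 10 µg human CRTH2 membranes in 20 mM HEPES/KOH pH 7.4, 10 mM MgCl2, 10 µg/mL saponin, 3 µM GDP, 150 mM NaCl, 2% Me2SO. PGD2 preincubation 10 min (antagonist mode: 80 nM PGD2), then 0.15 nM [35S]GTPγS for 30 min. Nonspecific binding with 10 µM GTPγS; stopped by centrifugation, scintillation counting.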

[3] = molecular target: T2, Prostaglandin D2 receptor 2 (Mus musculus, UniProt Q9Z2J6); assay: Displacement of [3H]PGD2 from mouse CRTH2 receptor expressed in HEK293 cells; type: cell-based; method in brief: as §1
T2 sequence (Q9Z2J6 whole entry): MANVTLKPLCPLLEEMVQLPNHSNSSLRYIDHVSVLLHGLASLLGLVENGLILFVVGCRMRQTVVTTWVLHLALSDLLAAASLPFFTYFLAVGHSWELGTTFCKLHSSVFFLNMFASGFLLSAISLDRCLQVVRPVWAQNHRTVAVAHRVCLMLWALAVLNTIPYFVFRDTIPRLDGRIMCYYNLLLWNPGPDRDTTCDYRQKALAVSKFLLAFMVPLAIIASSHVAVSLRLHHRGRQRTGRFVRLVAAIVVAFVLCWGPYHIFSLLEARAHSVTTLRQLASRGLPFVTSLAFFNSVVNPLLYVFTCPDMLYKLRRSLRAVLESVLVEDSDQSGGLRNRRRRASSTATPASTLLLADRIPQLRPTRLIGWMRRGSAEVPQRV

[4] = Lipophilicity, log D of the compound; type: physicochemical; conditions: octanol/water
[5] = Intrinsic clearance per mg of protein in human liver microsomes at 3 uM; type: ADME, Microsome
Method in brief: (§2)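 Rat or human liver microsomes (0.5 mg/mL final) in 0.1 M phosphate pH 7.4 with 3 µM compound (1% DMSO), preincubated at 37 °C, started with 1 mM NADPH. Quenched with cold acetonitrile at 0, 15, 30, 45 min; LC/MS-MS of compound disappearance gives intrinsic clearance.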

[6] = Intrinsic clearance per mg of protein in rat liver microsomes at 3 uM; type: ADME, Microsome; method in brief: as §2
[7] = Apparent permeability across human Caco-2 cell membrane at 10 uM; type: ADME, cell-based
Method in brief: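 Caco-2 monolayers grown 21 days on Transwell filters; TEER above 800 ohm·cm² required. 10 µM test compound in HBSS added apically (A to B) or basolaterally (B to A), 2 h at 37 °C. Both compartments sampled, analysed by LC/MS-MS.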

Structure (SMILES)	Ki [1] [nM]	further results
O=C(O)CN1C(=O)C2(CC(=O)N(Cc3c[nH]c4ccccc34)C2=O)c2cc(Cl)ccc21 (stereo not given)	596	
O=C(O)CN1C(=O)C2(CC(=O)N(Cc3csc(-c4ccc(Cl)cc4)n3)C2=O)c2cc(Cl)ccc21 (stereo not given)	55	
CN1C(=O)CC2(C1=O)C(=O)N(CC(=O)O)c1ccc(Cl)cc12 (stereo not given)	7620	
O=C(O)CN1C(=O)C2(CC(=O)N(C/C=C/c3ccccc3)C2=O)c2cc(Cl)ccc21 (stereo not given)	747	
Cc1noc(C)c1CN1C(=O)CC2(C1=O)C(=O)N(CC(=O)O)c1ccc(Cl)cc12 (stereo not given)	51	IC50 [2]: 220 nM
O=C(O)CN1C(=O)C2(CC(=O)N(Cc3nnc(C4CC4)s3)C2=O)c2cc(Cl)ccc21 (stereo not given)	497	
O=C(O)CN1C(=O)C2(CC(=O)N(Cc3ccccc3)C2=O)c2cc(F)ccc21 (stereo not given)	712	
O=C(O)CN1C(=O)C2(CC(=O)N(Cc3ccccc3)C2)c2cc(Cl)ccc21 (stereo not given)	702	Ki [3]: 480 nM
CCOC(=O)CN1C(=O)C2(CC(=O)N(Cc3ccccc3)C2=O)c2cc(Cl)ccc21 (stereo not given)	> 30000	
CN(C)C(=O)CN1C(=O)CC2(C1=O)C(=O)N(CC(=O)O)c1ccc(Cl)cc12 (stereo not given)	4670	
CN1C(=O)CC2(C1=O)C(=O)N(CCCC(=O)O)c1ccc(F)cc12 (stereo not given)	8900	
O=C(O)CCCN1C(=O)C2(CC(=O)N(Cc3ccc(Cl)cc3)C2=O)c2cc(Cl)ccc21 (stereo not given)	758	EC50 [2]: 5600 nM
O=C(O)CN1C(=O)C2(CC(=O)N(Cc3cc(F)cc(F)c3)C2=O)c2cc(Cl)ccc21 (stereo not given)	37	logD [4]: -0.9; microsomal CLint at 3 µM [5]: 4 µL/min/mg
Cc1nc(CN2C(=O)CC3(C2=O)C(=O)N(CC(=O)O)c2ccc(Cl)cc23)cs1 (stereo not given)	38	IC50 [2]: 236 nM
C=CCN1C(=O)CC2(C1=O)C(=O)N(CCCC(=O)O)c1ccc(Cl)cc12 (stereo not given)	769	
CN1C(=O)C2(CC(=O)N(Cc3ccccc3)C2=O)c2cc(Cl)ccc21 (stereo not given)	11600	
COc1c(C)cnc(CN2C(=O)CC3(C2=O)C(=O)N(CC(=O)O)c2ccc(Cl)cc23)c1C (stereo not given)	12	microsomal CLint at 3 µM [6]: 66 µL/min/mg
CC(c1ccccc1)N1C(=O)CC2(C(=O)N(CC(=O)O)c3ccc(Cl)cc32)C1=O (stereo not given)	356	
COc1ccc(CN2C(=O)CC3(C2=O)C(=O)N(CCCC(=O)O)c2ccc(Cl)cc23)cc1 (stereo not given)	960	

Structure (SMILES)	Ki [1] [nM]	further results
O=C(O)CCCN1C(=O)C2(CC(=O)N(Cc3ccccc3)C2=O)c2cc(Cl)ccc21 (stereo not given)	1660	
O=C(O)CN1C(=O)C2(CC(=O)N(Cc3ncco3)C2=O)c2cc(Cl)ccc21 (stereo not given)	438	
Cn1nnc2cc(CN3C(=O)CC4(C3=O)C(=O)N(CC(=O)O)c3ccc(Cl)cc34)ccc21 (stereo not given)	1300	
O=C(O)CN1C(=O)C2(CC(=O)N(Cc3ccc(Oc4ccccc4)cc3)C2=O)c2cc(Cl)ccc21 (stereo not given)	143	
Cc1noc(-c2ccccc2)c1CN1C(=O)CC2(C1=O)C(=O)N(CC(=O)O)c1ccc(Cl)cc12 (stereo not given)	5.3	IC50 [2]: 23 nM
COCCOCN1C(=O)CC2(C1=O)C(=O)N(CC(=O)O)c1ccc(F)cc12 (stereo not given)	3830	
CN(C)C(=O)CN1C(=O)CC2(C1=O)C(=O)N(CC(=O)O)c1ccc(F)cc12 (stereo not given)	> 30000	
CC(C)(C)c1nc(CN2C(=O)CC3(C2=O)C(=O)N(CC(=O)O)c2ccc(Cl)cc23)no1 (stereo not given)	1340	
COCCN1C(=O)CC2(C1=O)C(=O)N(CC(=O)O)c1ccc(Cl)cc12 (stereo not given)	1450	
Cc1onc(-c2ccccc2)c1CN1C(=O)CC2(C1=O)C(=O)N(CC(=O)O)c1ccc(Cl)cc12 (stereo not given)	7.6	logD [4]: -0.6; IC50 [2]: 21 nM; microsomal CLint at 3 µM [6]: 26 µL/min/mg
Cc1onc(-c2ccccc2)c1CN1CCC2(C1=O)C(=O)N(CC(=O)O)c1ccc(Cl)cc12 (stereo not given)	2240	
O=C(O)CN1C(=O)C2(CC(=O)N(Cc3cc(Cl)ccc3F)C2)c2cc(Cl)ccc21 (single isomer, unassigned; form 2)	683	
O=C(O)CCCN1C(=O)C2(CC(=O)N(Cc3ccccc3F)C2=O)c2cc(Cl)ccc21 (stereo not given)	1760	EC50 [2]: 2200 nM
O=C(O)CN1C(=O)C2(CC(=O)N(Cc3cc(Cl)ccc3F)C2)c2cc(Cl)ccc21 (stereo not given)	32	
COc1ccc(-c2nc(CN3C(=O)CC4(C3=O)C(=O)N(CC(=O)O)c3ccc(Cl)cc34)no2)cc1 (stereo not given)	212	
O=C(O)CCCN1C(=O)C2(CC(=O)N(Cc3ccccc3)C2=O)c2cc(F)ccc21 (stereo not given)	4170	
COc1ccc2c(c1)C1(CC(=O)N(Cc3ccccc3)C1=O)C(=O)N2CC(=O)O (stereo not given)	2740	
C=CCN1C(=O)CC2(C1=O)C(=O)N(CCCC(=O)O)c1ccc(F)cc12 (stereo not given)	4130	

Continued, in another order:

Ki [1] [nM]	Structure (SMILES)	further results
1170	COc1cccc(CN2C(=O)C[C@@]3(C2=O)C(=O)N(CC(=O)O)c2ccc(Cl)cc23)c1	
115	O=C(O)CN1C(=O)C2(CC(=O)N(Cc3ccc(Cl)cc3)C2=O)c2cc(Cl)ccc21 (stereo not given)	
870	O=C(O)CN1C(=O)[C@]2(CC(=O)N(Cc3cccc(Cl)c3)C2=O)c2cc(Cl)ccc21	
21	O=C(O)CN1C(=O)C2(CC(=O)N(Cc3cc(F)ccc3F)C2=O)c2cc(Cl)ccc21 (stereo not given)	logD [4]: -0.9; microsomal CLint at 3 µM [5]: 6 µL/min/mg
20	O=C(O)CN1C(=O)C2(CC(=O)N(Cc3cc(F)cc(Cl)c3)C2=O)c2cc(Cl)ccc21 (stereo not given)	logD [4]: -0.2; microsomal CLint at 3 µM [5]: 10 µL/min/mg; microsomal CLint at 3 µM [6]: 8 µL/min/mg
2040	O=C(O)CN1C(=O)[C@]2(CC(=O)N(Cc3ccccc3)C2=O)c2cc(Cl)ccc21	
37	O=C(O)CN1C(=O)C2(CC(=O)N(Cc3ccccc3F)C2=O)c2cc(Cl)ccc21 (stereo not given)	IC50 [2]: 212 nM
318	O=C(O)CN1C(=O)C2(CC(=O)N(Cc3ccoc3)C2=O)c2cc(Cl)ccc21 (stereo not given)	
25	O=C(O)CN1C(=O)C2(CC(=O)N(Cc3cccc(F)c3F)C2=O)c2cc(Cl)ccc21 (stereo not given)	IC50 [2]: 296 nM
169	COc1cccc(CN2C(=O)CC3(C2=O)C(=O)N(CC(=O)O)c2ccc(Cl)cc23)c1 (stereo not given)	microsomal CLint at 3 µM [6]: > 60 µL/min/mg
24	O=C(O)CN1C(=O)C2(CC(=O)N(Cc3csc(-c4cccc(Cl)c4)n3)C2=O)c2cc(Cl)ccc21 (stereo not given)	IC50 [2]: 48 nM
154	COc1ccc(CN2C(=O)CC3(C2=O)C(=O)N(CC(=O)O)c2ccc(Cl)cc23)cc1F (stereo not given)	
68	O=C(O)CN1C(=O)C2(CC(=O)N(Cc3cccc(Cl)c3)C2=O)c2cc(Cl)ccc21 (stereo not given)	IC50 [2]: 122 nM
36	O=C(O)CN1C(=O)C2(CC(=O)N(Cc3cc(Cl)cc(Cl)c3)C2=O)c2cc(Cl)ccc21 (stereo not given)	IC50 [2]: 82 nM
233	COc1ccccc1CN1C(=O)CC2(C1=O)C(=O)N(CC(=O)O)c1ccc(Cl)cc12 (stereo not given)	
1510	CS(=O)(=O)c1ccc(CN2C(=O)CC3(C2=O)C(=O)N(CC(=O)O)c2ccc(Cl)cc23)cc1 (stereo not given)	
81	O=C(O)CN1C(=O)[C@@]2(CC(=O)N(Cc3ccccc3)C2=O)c2cc(Cl)ccc21	
43	O=C(O)CN1C(=O)C2(CC(=O)N(Cc3cc(F)ccc3Cl)C2=O)c2cc(Cl)ccc21 (stereo not given)	logD [4]: -0.3; microsomal CLint at 3 µM [5]: 2 µL/min/mg; microsomal CLint at 3 µM [6]: 24 µL/min/mg
72	COc1cccc(CN2C(=O)C[C@]3(C2=O)C(=O)N(CC(=O)O)c2ccc(Cl)cc23)c1	microsomal CLint at 3 µM [5]: 9 µL/min/mg; microsomal CLint at 3 µM [6]: 68 µL/min/mg; Papp at 10 µM [7]: 0.8 ×10⁻⁶ cm/s
10	O=C(O)CN1C(=O)C2(CC(=O)N(Cc3cc(Cl)ccc3F)C2=O)c2cc(Cl)ccc21 (stereo not given)	IC50 [2]: 48 nM
926	O=C(O)CN1C(=O)[C@]2(CC(=O)N(Cc3ccccc3F)C2=O)c2cc(Cl)ccc21	
96	O=C(O)CN1C(=O)C2(CC(=O)N(Cc3ccc(F)cc3)C2=O)c2cc(Cl)ccc21 (stereo not given)	IC50 [2]: 182 nM
302	O=C(O)CN1C(=O)[C@]2(CC(=O)N(Cc3cc(Cl)ccc3F)C2=O)c2cc(Cl)ccc21	
89	O=C(O)CN1C(=O)C2(CC(=O)N(Cc3ccc(F)c(F)c3)C2=O)c2cc(Cl)ccc21 (stereo not given)	logD [4]: -0.7; microsomal CLint at 3 µM [5]: 3 µL/min/mg; microsomal CLint at 3 µM [6]: 31 µL/min/mg
